The record followed here is ChEMBL document CHEMBL1124702, “Synthesis and pharmacological evaluation of a series of dibenzo[a,d]cycloalkenimines as N-methyl-D-aspartate antagonists” (J Med Chem, 1990).

For test [1], the system named is Mus musculus. Briefly: Inhibition of N-Methyl-D,L-aspartate induced convulsions in mice following 500 mg/kg i.p. The note with it: ip, route intraperitoneal. Format: functional.
The subject of test [2] is Mus musculus. Nature of the test: Tested for inhibition of convulsions induced by N-Methyl-D,L-aspartate (NMDLA), after sc administration of a dose of […] in mice. In kind it is functional. The conditions noted are these: route subcutaneous. An outline of the steps: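 Test drug given iv 15 min before the convulsant. NMDLA given at 500 mg/kg, sc or ip. Separately, NMDA given sc at 400 mg/kg. Anticonvulsant ED50 determined.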

For test [3], the target named is Glutamate NMDA receptor. Briefly: Inhibition of N-methyl-D-aspartate glutamate receptor (NMDA receptor) from homogenized rat brain membrane, using [3H]-MK-801 as a radioligand. An outline of the steps: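 Male Sprague-Dawley rat (200-300 g) cortical membranes, washed and preincubated 20 min at 23 °C in 5 mM Tris-HCl pH 7.4. Duplicate aliquots (ca. 0.75 mg protein) incubated 60 min at 23 °C with displacer plus [3H]-(+)-10 added as 100 µL of 50 nM stock. Filter-bound radioactivity counted by liquid scintillation; Ki reported.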

In test [4] the target is T1, Glutamate NMDA receptor (Rattus norvegicus) (UniProt P35439+Q00959+Q00960+Q00961+Q62645+Q8VHN2+Q9R1M7). Nature of the test: Antagonistic activity against N-methyl-D-aspartate glutamate receptor from rat cortical slice. Format: functional. An outline of the steps: (§1)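 Greased-gap recording of NMDA-induced population depolarizations in rat cortical slices. An NMDA concentration-response curve was run, then repeated with antagonist present. Apparent Kb = antagonist concentration/(CR-1), with CR taken at the midpoint of the control curve. If the curve flattened, a lower antagonist concentration was tried. Failing that, the threshold concentration giving significant antagonism was used.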

The target of test [5] is T1, Glutamate NMDA receptor (Rattus norvegicus). Briefly: Antagonistic activity against N-methyl-D-aspartate glutamate receptor from rat cortical slice was determined (expt.1). In kind it is functional. Summed up: as §1
For test [6] the target is unchanged. Briefly: Antagonistic activity against N-methyl-D-aspartate glutamate receptor from rat cortical slice was determined (expt.2). In kind it is functional. Summed up:
as §1

Turning to `CC12NC(Cc3ccc(Br)cc31)c1ccccc12` (stereo in doubt; 88), the ED50 (commonly the midpoint of the dose-response relation) is 1.25 mg/kg in test [1] and 1.42 mg/kg in test [2]. Also, in test [3], the affinity, expressed as Ki, was 80 nM.
With `CC12NC(Cc3ccc(CO)cc31)c1ccccc12` (stereo not drawn), the 50% effect level in test [1] (ED50) was put at a dose of 1.19 mg/kg. The inhibition constant Ki – broadly, a dissociation constant, usually derived from enzyme kinetics or from competition with a known ligand – in test [3] was found to be 137 nM. The Kb – broadly, the equilibrium dissociation constant of an antagonist, usually derived from a functional assay – in test [4] came to 270 nM.
The corresponding values for `Cc1ccc2c(c1)C1(C)NC(C2)c2ccccc21` (stereo not drawn) are 0.53 mg/kg, 34 nM and 380 nM.
`CC12NC(Cc3ccc(O)cc31)c1ccccc12` (stereo not drawn) returned a Ki in test [3] of 18 nM. In addition, the Kb amounted to 240 nM in test [5] and 510 nM in test [6].
Molecule `CC12NC(Cc3ccccc31)c1ccc(O)cc12` (stereo not drawn) displayed an ED50 in test [1] of 0.43 mg/kg. Moreover, the affinity in test [3] corresponds to a Ki of 23 nM. Also, the Kb in test [4] amounted to 130 nM.
The molecule `FCC12NC(Cc3ccccc31)c1ccccc12` (stereo not drawn) gave an ED50 in test [1] of 2.55 mg/kg. Further, in test [3], affinity was put at a Ki of 160 nM. In addition, the Kb in test [4] was determined as 720 nM.
